According to ChEMBL document CHEMBL1122091, “Synthesis of pyridazine analogues of the naturally occurring nucleosides cytidine, uridine, deoxycytidine, and deoxyuridine” (1982):
The source made the active and inactive calls. The calls are words filed in the database; no cut-off is given here.

Tests used:
[1] = system: L1210; test: In vivo percent increase in life span (%ILS) of mice bearing L1210 leukemia at a dose of 400 mg/kg; format: functional, Mus musculus; conditions: for ILS at 400 mg/kg: Mus musculus, L1210, dose 400 mg/kg
Outline: (§1)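 Run by the NCI Division of Cancer Treatment, which supplied the data, using standard National Cancer Institute protocols for mouse L1210 leukemia.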

[2] = system: L1210; test: In vitro inhibitory activity against growth of L1210 mouse leukemia cells at 10E-4 M concentration; IA means Inactive; format: functional, cell-based
Outline: (§2)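 L1210 mouse leukemia cells grown in static suspension culture in Fischer's medium for leukemic cells of mice; growth rate over a 3-day period measured with test compound present continuously.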

[3] = system: L1210; test: In vivo percent increase in life span (%ILS) of mice bearing L1210 leukemia at a dose of 200 mg/kg; format: functional; conditions: Mus musculus; outline: as §1
[4] = system: L1210; test: In vitro inhibitory activity against growth of L1210 mouse leukemia cells at 10E-4 M concentration; format: functional; conditions: read-out: ID50 (the source's name); outline: as §2

Row | Structure (SMILES) | ILS at 400 mg/kg [1] | ID50 [2] | ILS at 200 mg/kg [3] | IC50 [4] | ILS ([1]; dose 400 mg/kg)
1 | Nc1cnn(C2O[C@H](CO)[C@@H](O)[C@H]2O)c(=O)c1 (stereo partly drawn) | < 25% | inactive |  |  | 
2 | CN(C)c1cnn(C2O[C@H](CO)[C@@H](O)[C@H]2O)c(=O)c1Cl (stereo partly drawn) | < 25% | inactive |  |  | 
3 | O=c1cc(O)cnn1[C@@H]1O[C@H](CO)[C@@H](O)[C@H]1O (stereo in doubt; 15) | 32% |  | 32% | 70 µM | 
4 | Nc1cnn([C@H]2C[C@H](O)[C@@H](CO)O2)c(=O)c1 | < 25% | inactive |  |  | 
5 | O=C(OC[C@H]1O[C@@H](n2ncccc2=O)[C@H](OC(=O)c2ccccc2)[C@@H]1OC(=O)c1ccccc1)c1ccccc1 | < 25% | inactive |  |  | 
6 | COc1cnn([C@H]2C[C@H](O)[C@@H](CO)O2)c(=O)c1 | < 25% | inactive |  |  | 
7 | O=c1cccnn1C1O[C@H](CO)[C@@H](O)[C@H]1O (stereo partly drawn) | < 25% | inactive |  |  | 
8 | O=C1C=NN([C@H]2C[C@H](O)[C@@H](CO)O2)C(=O)C1 | < 25% | inactive |  |  | 
9 | CN(C)c1cnn(C2O[C@H](CO)[C@@H](O)[C@H]2O)c(=O)c1 (stereo partly drawn) | < 25% | inactive |  |  | 
10 | O=C(OC[C@H]1O[C@@H](n2ncc(Cl)c(Cl)c2=O)[C@H](OC(=O)c2ccccc2)[C@@H]1OC(=O)c1ccccc1)c1ccccc1 | < 25% | inactive |  |  | 
11 | Nc1cnn([C@H]2C[C@H](O)[C@@H](CO)O2)c(=O)c1Cl | < 25% | inactive |  |  | 
12 | C[Si](C)(C)Oc1nncc(Cl)c1Cl | < 25% | inactive |  |  | 
13 | Nc1cnn(C2O[C@H](CO)[C@@H](O)[C@H]2O)c(=O)c1Cl (stereo partly drawn) | < 25% | inactive |  |  | 
14 | COc1cnn(C2O[C@H](CO)[C@@H](O)[C@H]2O)c(=O)c1 (stereo partly drawn) | < 25% | inactive |  |  | 
15 | CNc1cnn(C2O[C@H](CO)[C@@H](O)[C@H]2O)c(=O)c1Cl (stereo partly drawn) | < 25% | inactive |  |  | 
16 | O=c1cnn([C@@H]2O[C@H](CO)[C@@H](O)[C@H]2O)c(=O)[nH]1 [6-AZAURIDINE] | < 25% | inactive |  |  | 
17 | O=c1c(SCc2ccccc2)c(SCc2ccccc2)cnn1C1O[C@H](CO)[C@@H](O)[C@H]1O (stereo partly drawn) | < 25% | inactive |  |  | 
18 | O=C1C=NN(C2O[C@H](CO)[C@@H](O)[C@H]2O)C(=O)C1 (stereo partly drawn) | < 25% | inactive |  |  | 
19 | CN(C)c1cnn(C2O[C@H](CO)[C@@H](O)[C@H]2O)c(=O)c1N(C)C (stereo partly drawn) | < 25% | inactive |  |  | 
20 | Oc1nncc(Cl)c1Cl | > 25% | inactive |  |  | 
21 | O=c1cc(O)cnn1[C@@H]1O[C@H](CO)[C@@H](O)[C@H]1O (stereo in doubt; 17) |  |  |  |  | >25%
22 | O=c1ccn([C@@H]2O[C@H](CO)[C@@H](O)[C@H]2O)c(=O)[nH]1 [URIDINE] | < 25% | inactive |  |  | 
23 | CNc1cnn(C2O[C@H](CO)[C@@H](O)[C@H]2O)c(=O)c1 (stereo partly drawn) | < 25% | inactive |  |  | 
24 | CC(=O)OC[C@H]1O[C@@H](N2N=CC(=O)CC2=O)[C@H](OC(C)=O)[C@@H]1OC(C)=O | < 25% | inactive |  |  | 
25 | CC1(C)O[C@@H]2[C@H](O1)[C@@H](CO)O[C@H]2n1ncc(N)c(Cl)c1=O | < 25% | inactive |  |  | 
26 | COc1cnn([C@H]2C[C@H](O)[C@@H](CO)O2)c(=O)c1Cl | < 25% | inactive |  |  | 
27 | CSc1cnn(C2O[C@H](CO)[C@@H](O)[C@H]2O)c(=O)c1SC (stereo partly drawn) | < 25% | inactive |  |  | 
28 | COc1cnn(C2O[C@H](CO)[C@@H](O)[C@H]2O)c(=O)c1Cl (stereo partly drawn) | < 25% | inactive |  |  | 
29 | CC(=O)OC[C@H]1O[C@@H](n2ncc(N)cc2=O)[C@H](OC(C)=O)[C@@H]1OC(C)=O | < 25% | inactive |  |  | 
